# High-throughput results from PubChem.
# A1 apoptosis 2 – A1 inhibition read as caspase activation; MEF A1-2A-BIM cells, caspase-Glo luminescence, 3 h; percent of clofoctol response, DMSO zero; caspase activation, % (no concentration beside the values); 24,000 tested, under 10 active; AID 2465; in the data active = caspase activation above about 5.9%
#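 system = A1-2A-BIM-expressing MEF cells | quantity = 2500 MEF cells/well | dosing = 50 nL compound per well, pinned | schedule = overnight cell settling, then 3 h compound exposure, 37 °C | signal = luminescence from DEVD-luciferin Caspase-Glo reagent, 1:1 in 50 mM HEPES, 1 h RT | read-out = Caspase-3/7 activation, seen as rise in luminescence signal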
# T cruzi HTS – blocks T. cruzi growth inside host cells | intracellular Trypanosoma cruzi in host cells, plate reader | activity score (inhibition), % at 5.01 µM | 22,000 compounds, 4.9% hits | AID 651903; in the data active = activity score above about 55%;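 also: parasites and compound incubated about four days before reading; 0% = median of neutral control wells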
# INS-1E rescue – rescue of cytokine-induced death in INS-1E beta cells. INS-1E cytokine-induced death, ATP luminescence, 48 h; normalised: neutral wells 0, positive control 100. 20,000 compounds, 0.1% hits. AID 488910. protection from cytokine-induced ATP loss, % at 10 µM;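 active = mean replicate protection from cytokine-induced ATP loss at least 50% and at least 75% of replicates each reaching 50%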
#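 Material: INS-1E rat cells; Quantity: 8000 cells/well; Buffer or medium: phenol-red-free RPMI with 5% fetal bovine serum; Probe or stimulus: cytokine cocktail of IFN-γ, TNF-α and IL-1β; Compound dosing: single test concentration per compound, delivered by pin transfer; Incubation: 48 h co-treatment, 10 min post-lysis read; Signal: CellTiter-Glo luminescence.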
# * marks the source's active call; other numbers are inactive results; ? = inconclusive; nt = not tested or not shown. Only a selection was taken, and hits are over-represented in it overall.
SMILES,A1 apoptosis 2,T cruzi HTS,INS-1E rescue
COc1cc(Br)cc(/C=N/NC(=O)c2ccc(C(=O)NO)cc2)c1O,-2.9,-10.1,31.9
C[C@H](CO)N1C[C@H](C)[C@H](CN(C)Cc2ccc(-c3ccccc3)cc2)Oc2ccc(NC(=O)Cc3ccccc3)cc2CC1=O,nt,47.2,-18.5
C[C@@H]1CCCCO[C@H](CN(C)S(=O)(=O)c2ccc(Cl)cc2)[C@H](C)CN([C@@H](C)CO)C(=O)c2cc(NC(=O)Nc3ccc(C(F)(F)F)cc3)ccc2O1,0.3,nt,nt
C[C@H]1CN([C@@H](C)CO)C(=O)c2cccc(NC(=O)Nc3ccc4c(c3)OCO4)c2O[C@H]1CN(C)Cc1ccc(C(=O)Nc2ccccc2N)cc1,nt,66.4*,-12.9
C[C@H]1CN([C@@H](C)CO)C(=O)c2cccc(NC(=O)c3nc4ccccc4s3)c2O[C@H]1CN(C)Cc1ccc2c(c1)OCO2,nt,57.3*,-21.2
C[C@@H]1CN([C@@H](C)CO)C(=O)Cc2cc(NC(=O)C3CC3)ccc2O[C@@H]1CN(C)Cc1ccc(C(=O)Nc2ccccc2N)cc1,nt,58.3*,-7.9
C[C@H](CO)N1C[C@H](C)[C@@H](CN(C)Cc2ccc(C(=O)Nc3ccccc3N)cc2)Oc2c(NS(=O)(=O)c3ccccc3)cccc2C1=O,-0.2,51.3,-3.9
O=C(N/N=C/c1cn(Cc2ccccc2)c2ccccc12)c1ccccn1,-2.9,-12.3,-4.6
COc1ccc(S(=O)(=O)Nc2ccc3c(c2)CC(=O)N([C@H](C)CO)C[C@@H](C)[C@@H](CN(C)Cc2ccc(Oc4ccccc4)cc2)O3)cc1,0.3,70.1*,-29.5
C=C(C)[C@@H]1CC=C(/C=N/NC(=O)CCCCCCC(=O)O)CC1,1.3,-14.2,9.8
C[C@H]1CN([C@@H](C)CO)C(=O)c2cc(NC(=O)Nc3ccc(C(F)(F)F)cc3)ccc2O[C@H]1CN(C)Cc1ccc(Oc2ccccc2)cc1,nt,80.1*,-40.8
Cc1ccc(O)c(/C=N/NC(=O)c2ccccn2)c1,nt,-6.7,-13.7
C[C@@H]1CN([C@@H](C)CO)C(=O)c2cccc(NC(=O)Nc3ccc(C(F)(F)F)cc3)c2O[C@H]1CN(C)CC1CC1,-0.2,9.6,-35.0
C[C@@H]1CN([C@@H](C)CO)C(=O)Cc2cc(NC(=O)Cc3ccccc3)ccc2O[C@H]1CN(C)Cc1ccc(-c2ccccc2)cc1,1.5,nt,nt
C[C@H](CO)N1C[C@H](C)[C@H](CN(C)Cc2ccc(C(F)(F)F)cc2)Oc2ccc(NC(=O)Nc3cccc4ccccc34)cc2C1=O,1.3,49.5,nt
COc1ccc(NC(=O)Nc2ccc3c(c2)C(=O)N([C@@H](C)CO)C[C@H](C)[C@@H](CN(C)Cc2ccc(Cl)c(Cl)c2)OCCCC[C@@H](C)O3)cc1,0.5,nt,nt
CC(C)=CCC[C@H](C)C/C=N/NC(=O)CCCCCC(=O)O,1.6,-15.7,0.3
C[C@@H]1CN([C@H](C)CO)C(=O)c2cccc(NC(=O)CCCCCC(=O)Nc3ccccc3N)c2O[C@H]1CN(C)Cc1ccc(-c2ccccc2)cc1,nt,71.4*,-6.8
O=C(CCCCCCC(=O)Nc1ccccc1O)N/N=C/c1ccc(O)c(F)c1,-1.1,-7.5,0.4
COC(=O)CCCCCCC(=O)N/N=C/CCC1CCCCC1,1.2,0.6,3.5
Cc1noc(C)c1S(=O)(=O)Nc1cccc2c1O[C@@H](CN(C)Cc1ccc(C(=O)Nc3ccccc3N)cc1)[C@@H](C)CN([C@@H](C)CO)C2=O,-1.1,66.1*,-16.7
COc1ccc(S(=O)(=O)N(C)C[C@H]2Oc3ccc(NC(=O)Nc4ccc(C(F)(F)F)cc4)cc3CC(=O)N([C@H](C)CO)C[C@@H]2C)cc1,1.8,nt,nt
O=C(CCCCCC(=O)Nc1ccccc1O)N/N=C/c1cc(O)ccc1[N+](=O)[O-],0.6,nt,nt
C[C@@H]1CN([C@@H](C)CO)C(=O)c2cc(NC(=O)Nc3cccc4ccccc34)ccc2O[C@H]1CN(C)Cc1ccccc1,nt,?,-15.1
C[C@H]1CN([C@@H](C)CO)C(=O)c2cccc(NC(=O)CCCCCC(=O)Nc3ccccc3N)c2O[C@@H]1CN(C)Cc1ccc(-c2ccccc2)cc1,0.6,66.7*,-13.1
SMILES,A1 apoptosis 2,T cruzi HTS,INS-1E rescue
C[C@H](CO)N1C[C@H](C)[C@H](CN(C)Cc2ccc(Oc3ccccc3)cc2)Oc2c(NC(=O)C3CC3)cccc2C1=O,1.5,-20.3,-16.0
COC(=O)CCCCCCC(=O)N/N=C/c1sccc1C,1.1,-8.9,2.9
O=C(N/N=C/c1ccc2ccccc2c1O)c1ccccn1,-4.1,61.1*,-107.0
C[C@H](CO)N1C[C@H](C)[C@@H](CN(C)Cc2ccc(Oc3ccccc3)cc2)Oc2c(NC(=O)C3CC3)cccc2C1=O,-1.3,47.6,-24.6
C[C@H]1CN([C@@H](C)CO)C(=O)Cc2cc(NC(=O)Cc3ccccc3)ccc2O[C@H]1CN(C)Cc1ccc(Cl)c(Cl)c1,0.8,56.9*,-27.0
C[C@H](CO)N1C[C@H](C)[C@@H](CN(C)Cc2ccc(Cl)c(Cl)c2)Oc2ccc(NS(=O)(=O)c3ccc(Cl)cc3)cc2CC1=O,0.3,nt,nt
COC(=O)CCCCCCC(=O)N/N=C/c1ccccc1O,-0.1,-4.4,3.8
COCCOC(=O)N1C(=O)[C@@]2(c3ccccc31)[C@H](C(N)=O)[C@H]1C(=O)O[C@H](c3ccccc3)[C@H](c3ccccc3)N1[C@@H]2c1ccc(OCCO)cc1,-1.2,nt,nt
COc1ccc(NC(=O)Nc2ccc3c(c2)CC(=O)N([C@H](C)CO)C[C@H](C)[C@H](CN(C)Cc2ccc(Cl)c(Cl)c2)O3)cc1,1.9,2.5,-17.9
C[C@@H]1CN([C@H](C)CO)C(=O)c2cccc(NC(=O)C3CCCCC3)c2O[C@@H]1CN(C)Cc1ccc(-c2ccccc2)cc1,nt,45.6,-64.6
COc1ccc(NC(=O)Nc2cccc3c2O[C@H](CN(C)Cc2ccc(Cl)c(Cl)c2)[C@H](C)CN([C@H](C)CO)C3=O)cc1,nt,16.1,-35.6
Cn1cc(/C=N/NC(=O)c2ccccn2)c2ccccc21,-1.2,6.2,-9.7
COc1ccc([C@H]2C=C(C(=O)NCc3ccccc3)O[C@@H](OCc3ccc(CO)cc3)C2)cc1,0.7,nt,nt
Cc1ccc(S(=O)(=O)N(C)C[C@@H]2Oc3ccc(NC(=O)Nc4ccc(C(F)(F)F)cc4)cc3CC(=O)N([C@@H](C)CO)C[C@@H]2C)cc1,nt,?,-56.7
O=C(N/N=C/c1ccc2ccccc2n1)c1ccccc1O,nt,-0.8,-15.3
C[C@H](CO)N1C[C@H](C)[C@H](CN(C)C(=O)Nc2ccc(C(F)(F)F)cc2)OCCCC[C@H](C)Oc2ccc(NS(=O)(=O)c3ccc(F)cc3)cc2C1=O,-1.6,nt,nt
C[C@@H]1CN([C@@H](C)CO)C(=O)Cc2cc(NC(=O)Nc3ccc(F)cc3)ccc2O[C@@H]1CN(C)Cc1ccc(Cl)c(Cl)c1,0.1,66.6*,1.0
C[C@H]1CN([C@@H](C)CO)C(=O)Cc2cc(NC(=O)Nc3ccccc3)ccc2O[C@H]1CN(C)Cc1ccc(Oc2ccccc2)cc1,nt,-3.9,-15.9
COC(=O)c1ccc(/C=N/NC(=O)c2ccc(C(=O)NO)cc2)cc1,-0.5,nt,nt
C[C@@H]1CN([C@H](C)CO)C(=O)Cc2cc(NC(=O)Cc3ccccc3)ccc2O[C@H]1CN(C)Cc1ccc(-c2ccccc2)cc1,nt,65.2*,0.5
C/C=C(C)\C=N\NC(=O)CCCCCCC(=O)Nc1ccccc1O,0.2,0.7,12.2
C[C@H]1CN([C@@H](C)CO)C(=O)Cc2cc(NS(=O)(=O)c3ccc(Cl)cc3)ccc2O[C@H]1CN(C)S(=O)(=O)c1ccc(Cl)cc1,-0.9,-1.0,-4.2
C[C@H]1CN([C@@H](C)CO)C(=O)Cc2cc(NC(=O)Nc3ccc4c(c3)OCO4)ccc2O[C@@H]1CN(C)Cc1ccc(C(=O)Nc2ccccc2N)cc1,-0.5,55.8*,-9.7
O=C(NO)c1ccc(C(=O)N/N=C/c2ccc3ccccc3c2O)cc1,0.1,13.9,-61.6
